# Screening data as filed in PubChem.
# GRK2 inh = blocks RNA aptamer binding to human GRK2; P25098; bead flow cytometry, FAM-aptamer displacement from GRK2; inhibition of aptamer binding, % at 10 µM; 330,000 tested, 0.59% active;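 active = inhibition of aptamer binding above 40%, roughly 3 SD of noise, on plates passing a quality check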;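 also: median bead fluorescence of bound FAM aptamer so fluorescent compounds give negative values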
# JMJD2C inh = inhibitors of human GASC-1 (JMJD2C) demethylase | AID 2099 | inhibition, % at 2.35 µM | GST-JMJD2C(1-420) H3K9me3 demethylation, DELFIA europium | 330,000 tested, 0.069% active;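 active = more than half of a compound's replicate wells show inhibition beyond 50%, single wells judged on their own value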;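 also: signal counts dimethyl H3K9 product captured on neutravidin plate; 0% = median of DMSO wells and 100% = 0.3 times that DMSO median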
# Target sequence (Q9H3R0 1-420 limits assumed): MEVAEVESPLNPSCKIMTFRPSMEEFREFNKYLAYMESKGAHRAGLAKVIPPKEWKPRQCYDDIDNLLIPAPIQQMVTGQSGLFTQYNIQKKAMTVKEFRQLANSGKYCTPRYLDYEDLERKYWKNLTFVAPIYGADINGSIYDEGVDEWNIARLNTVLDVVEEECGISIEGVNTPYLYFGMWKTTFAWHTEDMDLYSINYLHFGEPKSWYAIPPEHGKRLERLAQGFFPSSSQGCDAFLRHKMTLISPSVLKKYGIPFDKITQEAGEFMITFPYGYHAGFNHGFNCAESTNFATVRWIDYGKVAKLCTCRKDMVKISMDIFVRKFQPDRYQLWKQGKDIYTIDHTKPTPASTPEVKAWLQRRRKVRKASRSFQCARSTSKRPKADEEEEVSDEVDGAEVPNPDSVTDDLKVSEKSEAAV
# Lipid droplet = hepatic lipid droplet formation modulation; inhibition, % at 6.5 µM; AML12 mouse hepatocytes, oleate lipid droplets, BODIPY imaging; 240,000 tested, 0.4% active; AID 1656;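 active = lipid droplet intensity inhibited by at least 50%, with more than 500 cells counted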
#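 Material – AML12 mouse liver cells · Also added – oleate loading, 100 µM · Compound dosing – 6.5 µM single-point dosing · Times – overnight treatment with compound plus oleate · Measured by – fluorescence imaging, 20x objective, two fields per well · Read-out – percent inhibition of filter-corrected integrated lipid droplet intensity per well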
# proCasp7 act = counter-screen: procaspase-7 (human) activation. activation, % at 8.5 µM. recombinant procaspase-7, Ac-DEVD-pNA absorbance 405 nm; D23A/D198A/D206A triple mutant, cannot self-cleave; scale: DMSO 0, 5 µM enzyme 100. 330,000 tested, 0.093% active. P55210;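 active = percent activation above the screen-wide mean plus 3 SD, cut at about 25% in these data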
#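 Assay system: Uncleavable procaspase-7 mutant enzyme; Input: 2 µM procaspase-7 mutant as dispensed; Also added: DEVD-pNA substrate; Medium: Zinc-free HEPES pH 7.4 with 300 mM NaCl, 0.01% Triton X-100; Timing: 1 h compound preincubation, 2 h substrate cleavage, 25 °C; Measured by: Epi-absorbance of released pNA at 405 nm, two timepoints.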
# VLA-4 inh = inhibition in a human VLA-4 binding assay | P13612 | VLA-4 expressing cells, ligand binding flow cytometry | inhibition, % (about 7 µM as worked out from the volumes in the protocol) | 330,000 tested, 0.2% active; in the data active = inhibition above about 50%
# proCasp3 act = activators of human procaspase-3. recombinant procaspase-3 D3A, Ac-DEVD-pNA absorbance 405 nm. activation, % at 8.5 µM. 330,000 tested, 0.11% active. AID 463141;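 active = activation above the mean of all tested compounds plus 3 SD, cut at about 21% in these data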;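 also: 0% = DMSO alone and 100% = DMSO wells spiked with extra 5 µM PC-3 D3A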
#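 Assay system: Autoprocessing-dead procaspase-3 D3A mutant enzyme; also added: Ac-DEVD-pNA; doses: one concentration, 8.5 µM nominal, 0.8% DMSO; times: 1 h compound preincubation, 2 h substrate hydrolysis at 25 °C; technique: 405 nm absorbance of p-nitroaniline, reads at 0 and 120 min; measure: % activation between DMSO and enzyme-spiked controls; repeats: single replicate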
# GRK2 CP1 = human GRK2 inhibition confirmation, cherry pick 1; shares compounds with GRK2 inh; bead-bound GRK2, FAM-aptamer displacement, flow cytometry; aptamer displacement, % at 10 µM; 2,000 tested, 4% active;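 active = aptamer displacement above 40%, near three times the noise of non-fluorescent compounds, on plates passing quality checks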;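 also: negative values mostly reflect intrinsic compound fluorescence rather than true enhancement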
# Aptamer quench SP = quenches fluorescent RNA aptamer, GRK2 hit artifact. fluorescence response (% of DMSO), % at 10 µM. shares compounds with GRK2 inh. 2,000 tested, under 10 active. Carboxyfluorescein RNA aptamer on beads, flow cytometry quenching; active compounds read low;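 active = compounds that quench the bead-bound fluorescent RNA probe, cutting fluorescence to under half of the solvent control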;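 also: counterscreen run without GRK2 so only probe quenching by compound is measured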
# GRK2 confirm 2 = human GRK2 inhibition confirmation, cherry pick 2; bead-bound GRK2, FAM-aptamer displacement, flow cytometry; shares compounds with GRK2 inh; inhibition of aptamer binding, % at 10 µM; AID 504782; 360 tested, under 10 active;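 active = inhibition of aptamer binding above 40%, about triple the noise seen with nonglowing compounds, on plates passing quality control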;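 also: negative values mostly come from compounds that fluoresce themselves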
# FAM quench CP2 = aptamer fluorescence quenching in GRK2 counter-screen | shares compounds with GRK2 inh | carboxyfluorescein RNA aptamer beads, flow cytometry quenching; active compounds read low | fluorescence response vs DMSO, % at 10 µM | 360 tested, under 10 active | AID 588494;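 active = response vs DMSO under 50%, meaning signal dropped by over half, treated as fluorescence quencher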;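 also: labelled aptamer on streptavidin beads without GRK2 as a quench counter-screen; 100% = bead fluorescence of DMSO wells and lower means quenching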
# Active calls of the source: *; / = not tested or not shown. Most compounds without a hit are left out; they make up all but 1.3% or so of the library.
SMILES,GRK2 inh,JMJD2C inh,Lipid droplet,proCasp7 act,VLA-4 inh,proCasp3 act,GRK2 CP1,Aptamer quench SP,others
N#Cc1ccc(/C=C/C(=O)c2ccccc2)cc1,51.0*,-3.5,4.2,6.2,10.7,-2.5,1.7,96.6,
Cc1ccccc1SCC(=O)NCC(c1ccc(F)cc1)N1CCOCC1 (stereo unspecified),45.0*,-9.1,/,3.0,-3.9,-0.6,/,/,GRK2 confirm 2=-14.3;FAM quench CP2=90.0
O=C(N/N=C/c1cc([N+](=O)[O-])ccc1N1CCCCCC1)c1ccccn1,84.0*,-2.8,-22.9,-13.6,3.4,-14.1,2.4,97.4,
CN(C)c1nc(-c2ccccc2)cc(C(F)(F)F)c1C#N,0.0,-2.1,/,14.3,-12.2,15.6,/,/,
CC1(C)Cc2ccccc2-c2nnc(-c3cccnc3)n21,100.0*,2.5,/,5.5,-1.3,5.2,/,/,GRK2 confirm 2=-7.6;FAM quench CP2=97.0
CC1CC(C)CN(S(=O)(=O)N2CCCC(C(=O)NCc3ccccc3Cl)C2)C1 (stereo unspecified),0.0,2.6,-1.3,-2.5,-6.3,8.7,-4.7,92.5,
COc1cc(/C=N/NC(=O)c2cc(-c3ccco3)nc3ccccc23)cc(OC)c1O,3.0,8.5,-3.0,-6.7,1.1,-6.1,/,/,
CCOc1ccc2nc(NC(=O)CCn3cccc3)sc2c1,34.0,5.2,/,-3.6,15.3,-3.0,2.8,98.0,
O=[N+]([O-])c1ccc(N2CCN(c3cccc(Cl)c3)CC2)nc1,11.0,15.1,24.0,9.1,-4.0,1.2,5.4,115.5,
Cc1ccoc1C(=O)N1CCCC(CCC(=O)N2CCN(c3ccccn3)CC2)C1 (stereo unspecified),3.0,-8.1,-17.4,2.4,1.9,6.3,/,/,
Cc1cc2c(cc1S(=O)(=O)CCC(=O)NC1CCC(C)CC1)OCC(=O)N2 (stereo unspecified),2.0,31.2,-12.1,-3.5,24.1,-5.7,/,/,
O=C(COC(=O)c1ccc(S(=O)(=O)N2CCOCC2)cc1)Nc1ccccc1F,2.0,4.1,/,-5.4,10.1,-3.5,/,/,
CCN1CCN(c2cc(C)c3cc(NC(=S)N(C)Cc4ccccc4)ccc3n2)CC1,1.0,-0.3,-19.5,-12.6,-1.2,-2.2,1.3,97.9,
Cc1nnc(SCc2ccc(CC(=O)O)cc2)o1,54.0*,-2.4,/,6.2,-5.0,-2.2,3.1,101.7,
O=C(O)C1CC(c2ccccc2)=NO1 (stereo unspecified),17.0,2.8,-3.2,-1.0,17.4,9.5,/,/,GRK2 confirm 2=-32.9;FAM quench CP2=102.0
COc1ccc(S(=O)(=O)N2CCCCC2)cc1NC(=O)CCNC(=O)c1ccc(Cl)cc1,47.0*,-2.3,/,2.4,2.3,0.1,0.3,103.5,GRK2 confirm 2=-7.5;FAM quench CP2=106.0
Cc1ccccc1-c1nc(CS(=O)(=O)CC(=O)NCc2ccc3c(c2)OCO3)c(C)o1,83.0*,11.7,23.4,2.9,6.7,7.8,0.3,88.6,GRK2 confirm 2=10.8;FAM quench CP2=97.0
Cc1ccc(S(=O)(=O)N2CCOCC2)cc1NC(=O)COC(=O)/C=C/c1ccco1,63.0*,6.7,/,-3.5,10.2,5.9,9.1,91.2,
Cc1ccc(/C=C/C(=O)OCC(=O)c2ccc3c(c2)NC(=O)CO3)o1,0.0,5.0,/,-14.7,6.7,-9.4,/,/,
COC(=O)c1ccc2nc(NC(=O)CN3C(=O)CCC3=O)sc2c1,1.0,14.9,/,1.4,7.9,-13.3,/,/,
O=C(NCCS(=O)(=O)NCC1CCCO1)c1ccccc1 (stereo unspecified),3.0,-7.4,/,-0.7,6.7,-0.3,/,/,
